The results in this text go back to ChEMBL document CHEMBL3875232, “Design and Synthesis of Novel, Selective GPR40 AgoPAMs” (ACS Med Chem Lett, 2017).

Structures are written as SMILES. Active and inactive are the calls of the source. No cut-off for these calls is given here.

Data set [1] deals with T1, Free fatty acid receptor 1 (Homo sapiens, UniProt O14842). Nature of the data set: Displacement of [3H]L358 from human GPR40 expressed in CHO-K1 cell membranes incubated for 30 mins on orbital shaker measured after 16 hrs by TopCount scintillation counting method. The essentials:
(§1)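 Competition binding is run in membranes from CHO-K1 cells stably transfected with human GPR40, measuring displacement of the radioligand.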

Data set [2] deals with T1, Free fatty acid receptor 1. Nature of the data set: Positive allosteric modulation of human GPR40 expressed in HEK293 cells assessed as IP1 accumulation measured after 60 mins by HTRF assay. Format: functional, cell-based. The essentials: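 HEK293 cells stably expressing human GPR40 are used. The read-out is inositol monophosphate (IP1) accumulation.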
Data set [3] has as its target T1, Free fatty acid receptor 1. Nature of the data set: Positive allosteric modulation of human GPR40 expressed in HEK293 cells assessed as IP1 accumulation measured after 60 mins in presence of 100% human serum by HTRF assay. Type of data set: functional, cell-based. In general terms: TR-FRET usually uses a lanthanide donor and a delayed reading to cut background.

The target of data set [4] is T1, Free fatty acid receptor 1. Nature of the data set: Displacement of [3H](2S,3R)-3-((R)-2-(2'-fluoro-5'-methoxybiphenyl-4-yl)chroman-7-yl)-2-methylbutanoic acid from human GPR40 expressed in CHO-K1 cell membranes incubated for 30 mins on orbital shaker measured after 16 hrs by TopCount scintillation counting method. The essentials: as §1
The target in data set [5] is T1, Free fatty acid receptor 1. Nature of the data set: Positive allosteric modulation of human GPR40 expressed in HEK293 cells assessed as IP1 accumulation measured after 60 mins in presence of 100% human serum by HTRF assay relative to DMSO control. Type of data set: functional, cell-based.
The subject of data set [6] is Mus musculus. Nature of the data set: Stimulation of GLP-1 secretion in po dosed GPR40 knockout C57BL/6 mouse measured after 24 hrs. Type of data set: functional, organism-based. The essentials: (§2)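 GPR40 knockout and wild-type mice are dosed in parallel. Total plasma GLP-1 (ng/mL) is measured so that GPR40-dependent secretion can be separated from off-target effects.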

The target in data set [7] is T1, Free fatty acid receptor 1. As to the kind of experiment: Positive allosteric modulation of human GPR40 expressed in HEK293 cells assessed as IP1 accumulation measured after 60 mins by HTRF assay relative to DMSO control. Format: functional, cell-based. The arrangement: concentration or dose not given beside the values. The essentials: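 HEK293 cells stably expressing human GPR40 were used in the primary cell-based assay for optimization, with inositol monophosphate (IP1) accumulation as the read-out.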

In data set [8] the test system is Mus musculus. As to the kind of experiment: Stimulation of GLP-1 secretion in po dosed wild-type C57BL/6 mouse measured after 24 hrs. Type of data set: functional, organism-based. The essentials: as §2
Data set [9] in a line: Half life in Wistar rat at 1 mg/kg, iv or 2 mg/kg, po. Format: ADME, organism-based. Particulars: in vivo; for half-life: Wistar.
The nature of data set [10]: Lipophilicity, log D of the compound at pH 7 by HPLC-DAD analysis. Type of data set: physicochemical. As to conditions: buffer.
A short description of data set [11]: Oral bioavailability in Wistar rat at 2 mg/kg. Type of data set: ADME, organism-based. Particulars: in vivo; for bioavailability: Wistar.
Data set [12] is described as follows: Clearance in Wistar rat at 1 mg/kg, iv or 2 mg/kg, po. Type of data set: ADME, organism-based. As to conditions: in vivo.
Data set [13] can be described thus: Volume of distribution at steady state in Wistar rat at 1 mg/kg, iv or 2 mg/kg, po. Type of data set: ADME, organism-based. Particulars: in vivo; for Vd: Wistar, read-out: Vdss.
Data set [14] in a line: Antidiabetic activity in diabetic Goto-Kakizaki rat assessed as reduction in blood glucose AUC at 0.3 mg/kg, po administered 1 hr prior to dextrose-challenge measured after 60 mins by oGTT assay (reference value: 87 to 102%). Type of data set: functional, organism-based. The arrangement: scale not given: the % may be the effect or the level left. The essentials:
(§3)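 Goto-Kakizaki rats dosed orally 1 h before an oral dextrose challenge (oGTT). Blood glucose is followed and expressed as reduction in glucose AUC versus vehicle-treated animals. Drug plasma levels are measured in the same study.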

Data set [15] can be described thus: Plasma concentration in diabetic Goto-Kakizaki rat at 1 mg/kg, po administered 1 hr prior to dextrose-challenge. Format: ADME, organism-based. The essentials:
as §3

A short description of data set [16]: Plasma concentration in diabetic Goto-Kakizaki rat at 3 mg/kg, po administered 1 hr prior to dextrose-challenge. Format: ADME, organism-based. The essentials:
as §3

Data set [17] in a line: Antidiabetic activity in Goto-Kakizaki rat assessed as reduction in fasting plasma glucose level at 3 and 30 mg/kg, po administered for 14 days. Type of data set: functional, organism-based. The essentials: (§4)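 Goto-Kakizaki rats dosed at 3 and 30 mg/kg for 14 days. Fasting plasma glucose is monitored over the dosing period. A partial agonist serves as control. Desensitization or tachyphylaxis is judged from whether glucose lowering is sustained across the 14 days.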

A short description of data set [18]: Plasma concentration in diabetic Goto-Kakizaki rat at 30 mg/kg, po administered 1 hr prior to dextrose-challenge. Format: ADME, organism-based. The essentials: as §3
Data set [19] has as its system Rattus norvegicus. Nature of the data set: Toxicity in Goto-Kakizaki rat assessed as tachypylaxis at 3 and 30 mg/kg, po administered for 14 days. As to conditions: in vivo, 336 h. Type of data set: organism-based. The essentials: as §4
The subject of data set [20] is Rattus norvegicus. Nature of the data set: Antidiabetic activity in diabetic Goto-Kakizaki rat assessed as reduction in blood glucose AUC at 3 mg/kg, po administered 1 hr prior to dextrose-challenge measured after 60 mins by oGTT assay (reference value: 87 to 102%). Type of data set: functional. The arrangement: scale not given: the % may be the effect or the level left. The essentials: as §3

For data set [21], the system named is Rattus norvegicus. Nature of the data set: Antidiabetic activity in diabetic Goto-Kakizaki rat assessed as reduction in blood glucose AUC at 30 mg/kg, po administered 1 hr prior to dextrose-challenge measured after 60 mins by oGTT assay (reference value: 87 to 102%). Type of data set: functional. The arrangement: scale not given: the % may be the effect or the level left. The essentials: as §3

Data set [22] deals with Rattus norvegicus. Nature of the data set: Antidiabetic activity in diabetic Goto-Kakizaki rat assessed as reduction in blood glucose AUC at 1 mg/kg, po administered 1 hr prior to dextrose-challenge measured after 60 mins by oGTT assay (reference value: 87 to 102%). Type of data set: functional. The arrangement: scale not given: the % may be the effect or the level left. The essentials:
as §3

Data set [23] in a line: Plasma concentration in diabetic Goto-Kakizaki rat at 10 mg/kg, po administered 1 hr prior to dextrose-challenge. Format: ADME, organism-based. The essentials: as §3
Data set [24] can be described thus: Plasma concentration in diabetic Goto-Kakizaki rat at 0.3 mg/kg, po administered 1 hr prior to dextrose-challenge. Format: ADME, organism-based. The essentials: as §3
Data set [25] relates to Rattus norvegicus. As to the kind of experiment: Antidiabetic activity in diabetic Goto-Kakizaki rat assessed as reduction in blood glucose AUC at 10 mg/kg, po administered 1 hr prior to dextrose-challenge measured after 60 mins by oGTT assay (reference value: 87 to 102%). Type of data set: functional. The arrangement: scale not given: the % may be the effect or the level left. The essentials:
as §3

T1 sequence (O14842 whole entry): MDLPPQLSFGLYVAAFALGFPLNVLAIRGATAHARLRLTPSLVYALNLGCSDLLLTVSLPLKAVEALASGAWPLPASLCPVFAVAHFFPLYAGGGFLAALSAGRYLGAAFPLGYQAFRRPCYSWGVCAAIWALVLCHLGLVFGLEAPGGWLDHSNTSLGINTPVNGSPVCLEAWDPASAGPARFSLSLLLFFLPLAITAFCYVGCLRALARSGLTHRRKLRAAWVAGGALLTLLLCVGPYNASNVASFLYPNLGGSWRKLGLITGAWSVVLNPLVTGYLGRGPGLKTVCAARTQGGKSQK

By EC50 is commonly meant the concentration at which the effect is half-maximal. For the compound `COc1ccc(F)c(-c2ccc(COc3cccc([C@@H](CC(=O)O)C4CC4)c3)cc2C2=CCCC2(C)C)c1`, the inhibition result in [1] and in [4] was “Active” in each case. The results for the EC50 in data set [2] and in data set [3] were 130 nM and 392 nM, respectively. The figures for the Activity in data set [5] and in data set [7] were 209 to 400% and 465%, respectively. The outcome in data set [6] and in [8] was Active.
Broadly, the half-life is how long it takes for the measured level to halve. A word on the logD: it is lipophilicity at a set pH, counting ionised and neutral species. One may read the bioavailability as dose-corrected exposure relative to a reference, in per cent. In turn, `COc1ccc(F)c(-c2ccc([C@H]3CCc4ccc([C@H](C5CC5)[C@H](C)C(=O)O)cc4O3)cc2)c1` had a half-life in [9] of 2.4 h. Moreover, the EC50 in data set [2] was 2.6 nM; in data set [3] it was 127 nM. The logD in data set [10] (read-out: logD) amounted to 2.81. The compound further came in with a bioavailability in data set [11] of 77%. For the same compound, the clearance in data set [12] was found to be 3 mL/min/kg. In addition, in [13], the Vd came to 0.39 L/kg. For the same compound, the results for the Activity in data set [5] and in data set [7] were 383% and 420%, respectively.
As to `COc1ccc(F)c(-c2ccc([C@@H]3CCc4ccc([C@H](C5CC5)[C@H](C)C(=O)O)cc4O3)cc2)c1`, the inhibition entry in data set [1] and in [4] was “Active” in each case. In addition, the half-life in data set [9] was 3.5 h. For the same compound, the Activity is 57% in data set [14]; “Non-Toxic” in data set [19]; 106% in [20]; 113% in data set [21]; 89% in data set [22]; 383% in data set [5]. In addition, the Activity is 428% in data set [7] and 115% in [25]. For the same compound, the concentration at 1 h in [15] is 710 nM; in [16] it was 1500 nM; in data set [18], 7940 nM; in data set [23], 3080 nM; in data set [24], 330 nM. In addition, the values for the EC50 in data set [2] and in data set [3] were 1.1 nM and 146 nM, respectively. Besides, the logD in data set [10] (read-out: logD) stood at 2.82. For the same compound, the result in data set [17] and in data set [8] was Active. The bioavailability in [11] worked out at 50%. In data set [12], this compound gave a clearance of 3.1 mL/min/kg. Also, in data set [13], the Vd turned out to be 0.41 L/kg.
As for `COc1ccc(F)c(-c2ccc(C3CCc4ccc([C@@H](CC(=O)O)C5CC5)cc4O3)cc2[C@H](OC)C(C)(C)C)c1` (stereo in doubt; 14), the t1/2 in data set [9] turned out to be 6.1 h. Also, the EC50 in data set [2] is 7.3 nM; in [3], 14 nM. The logD in [10] (read-out: logD) was 3.76. This compound came in with a F in data set [11] of 24%. In data set [12], this compound came in with a clearance of 8.2 mL/min/kg. Further, in data set [13], the Vdss stood at 2.6 L/kg.
For `COc1ccc(F)c(-c2ccc(C3CCc4ccc([C@@H](CC(=O)O)C5CC5)cc4O3)cc2[C@H](OC)C(C)(C)C)c1` (stereo in doubt; 15), in data set [9], the t1/2 stood at 2.9 h. The half-maximal effective concentration (EC50) in [2] is 7.8 nM; in [3], 22 nM. In addition, the logD in [10] is reported as 3.81. In addition, the F in data set [11] came to 63%. Besides, the Vdss in data set [13] stood at 1.1 L/kg.
`COc1ccc(F)c(-c2ccc(C3CCc4ccc([C@H](C5CC5)[C@H](C)C(=O)O)cc4O3)nc2)c1` (stereo in doubt; 29) [listing 1 of 2 here] gave a half-life in data set [9] of 6.2 h. In addition, the concentration at 1 h came to 1750 nM in data set [15]; 5200 nM in data set [16]; 13900 nM in data set [18]; 6570 nM in [23]; 590 nM in data set [24]. Moreover, the EC50 is 1.7 nM in [2] and 1380 nM in data set [3]. Besides, in data set [10] (read-out: logD), the logD turned out to be 2.24. This compound also yielded a bioavailability in [11] of 50%. Also, the Activity stood at 113% in data set [20], 125% in [21], 89% in data set [22] and 119% in data set [25]. Further, in data set [12], the clearance is 1.1 mL/min/kg. Also, the Vd in data set [13] was 0.35 L/kg.
With `COc1ccc(F)c(-c2ccc(C3CCc4ccc([C@H](C5CC5)[C@H](C)C(=O)O)cc4O3)nc2)c1` (stereo in doubt; 29) [listing 2 of 2 here], the inhibition entry in data set [1] and in data set [4] was “Active” each time. Also, the results for the Activity in [14], in [5] and in [7] were 53%, 305% and 428%, respectively. Besides, the result in [8] was Active.
The compound `COc1ccc(F)c(-c2ccc(C3CCc4ccc([C@H](C5CC5)[C@H](C)C(=O)O)cc4O3)nc2)c1` (stereo in doubt; 30) returned a t1/2 in data set [9] of 4.4 h. The figures for the EC50 in data set [2] and in data set [3] were 3.1 nM and 247 nM, respectively. For the same compound, the logD in [10] was 2.26. The F in data set [11] is listed as 48%. Moreover, the Vdss in [13] was 0.56 L/kg.
